Source: ChEMBL document CHEMBL1137680, “A class of potent tyrosinase inhibitors: alkylidenethiosemicarbazide compounds” (Eur J Med Chem, 2009)

What follows are compounds tested against T1, Tyrosinase (Agaricus bisporus, UniProt O42713) (assay: Inhibition of mushroom tyrosinase).
T1 sequence (O42713 whole entry): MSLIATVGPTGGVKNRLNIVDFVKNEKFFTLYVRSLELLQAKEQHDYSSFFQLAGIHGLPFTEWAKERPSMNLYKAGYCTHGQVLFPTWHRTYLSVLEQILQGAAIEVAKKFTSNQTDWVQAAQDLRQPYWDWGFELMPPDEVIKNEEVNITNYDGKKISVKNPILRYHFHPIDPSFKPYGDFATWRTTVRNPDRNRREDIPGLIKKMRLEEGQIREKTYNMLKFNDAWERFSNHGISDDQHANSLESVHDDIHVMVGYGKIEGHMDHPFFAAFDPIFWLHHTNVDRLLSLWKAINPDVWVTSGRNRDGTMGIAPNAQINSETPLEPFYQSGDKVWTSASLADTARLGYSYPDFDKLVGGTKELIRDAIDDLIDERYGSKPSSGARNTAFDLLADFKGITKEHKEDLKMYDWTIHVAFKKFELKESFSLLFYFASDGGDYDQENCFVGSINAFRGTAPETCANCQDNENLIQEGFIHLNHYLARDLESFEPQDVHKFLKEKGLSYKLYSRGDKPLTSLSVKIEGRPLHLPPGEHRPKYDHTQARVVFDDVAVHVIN
How it was run: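 Mushroom tyrosinase diphenolase activity, 30 units (0.2 mg/mL), preincubated 10 min at 25 °C with compound in 50 mM phosphate buffer pH 6.8; compound diluted from DMSO stock. At least eight inhibitor concentrations; IC50 interpolated from dose-response curves.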

| IC50 [nM] | SMILES |
| --- | --- |
| 950 | NC(=S)NN=C1CCCCC1 |
| 170 | NC(=S)NN=C1CCCC1 |
| 15100 | NC(=S)N/N=C1\CCCC(=O)C1 |
| 620 | CC(C)/C=N\NC(N)=S |
| 230 | C/C=N\NC(N)=S |

The remaining lines, values behind:

| SMILES | IC50 [nM] |
| --- | --- |
| CC(C)=NNC(N)=S | 86 |
| CC(C)=C/C(C)=N\NC(N)=S | 11500 |
| CC/C(C)=N\NC(N)=S | 280 |
| Cc1ccc(C)n1NC(N)=S | 850 |
| CC/C=N\NC(N)=S | 200 |
| NC(=S)N/N=C\C=C\c1ccccc1 | 2700 |
| C/C=C/C=N\NC(N)=S | 1000 |
